Ten compounds from ChEMBL document CHEMBL3585325, “Discovery of (1R,2S)-2-{[(2,4-Dimethylpyrimidin-5-yl)oxy]methyl}-2-(3-fluorophenyl)-N-(5-fluoropyridin-2-yl)cyclopropanecarboxamide (E2006): A Potent and Efficacious Oral Orexin Receptor Antagonist” (J Med Chem, 2015) can be followed below.

The IC50 is the midpoint of a concentration-inhibition curve. What is called solubility (kinetic) is solubility judged after dilution from a stock solution rather than from solid. Usually Ki stands for the equilibrium dissociation constant of an inhibitor or competing ligand from its target.

In brackets after ≈: the same amount, converted by molar mass.

For one series, the target named is CYP3A (Homo sapiens, UniProt P08684+P20815+P24462+Q9HB55). Briefly: Time dependent inhibition of CYP3A in human liver microsomes assessed as enzyme activity using midazolam as substrate at 10 uM incubated for 30 mins prior to substrate addition for 10 mins by LC-MS/MS analysis. It is filed as ADME. Details: scale not given: the % may be the effect or the level left. Conditions: probe midazolam, read-out: Activity. In short, it runs like this:
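Test compound at 10 μM preincubated 30 min at 37 °C with human liver microsomes (0.2 mg/mL), with or without an NADPH-generating system. Mixture then diluted 10-fold into a marker-substrate cocktail plus NADPH system and incubated 10 min at 37 °C. Midazolam served as the CYP3A probe. Metabolites measured by LC−MS/MS. Result is the residual activity with NADPH relative to without, as % of control.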
(In general: Liver microsomes are a subcellular fraction often used to study metabolism.)

Another series has as its target T1, Cytochrome P450 1A2 (Homo sapiens, UniProt P05177).
T1 sequence (P05177 whole entry): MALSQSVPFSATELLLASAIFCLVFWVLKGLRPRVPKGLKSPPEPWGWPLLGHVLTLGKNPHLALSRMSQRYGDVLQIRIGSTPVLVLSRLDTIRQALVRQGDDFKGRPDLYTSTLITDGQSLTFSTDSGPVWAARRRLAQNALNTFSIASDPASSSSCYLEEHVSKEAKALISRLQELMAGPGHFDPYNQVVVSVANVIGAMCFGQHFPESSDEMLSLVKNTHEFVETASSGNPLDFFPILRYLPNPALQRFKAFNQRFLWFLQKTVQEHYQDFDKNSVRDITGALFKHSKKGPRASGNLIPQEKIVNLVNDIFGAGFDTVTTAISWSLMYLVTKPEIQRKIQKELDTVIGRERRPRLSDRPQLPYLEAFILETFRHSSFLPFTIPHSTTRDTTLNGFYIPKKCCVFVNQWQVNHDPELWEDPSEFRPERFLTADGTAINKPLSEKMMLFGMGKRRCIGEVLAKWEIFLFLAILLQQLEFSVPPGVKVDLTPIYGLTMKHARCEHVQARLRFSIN
Kind of series: Inhibition of CYP1A2 in human liver microsomes using phenacetin as susbtrate incubated for 30 mins prior to substrate addition for 10 mins by LC-MS/MS analysis. Type of series: ADME.

Series [1] can be described thus: Aqueous solubility of the compound in Japanese Pharmacopoeia 1st fluid at pH 1.2 by DMSO solution precipitation method. Type of series: physicochemical. A digest of the protocol: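 Solubility in Japanese Pharmacopoeia 1st fluid (aqueous HCl containing 34 mM NaCl), pH 1.2, measured at room temperature by precipitation from a DMSO solution.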
Series [2] can be described thus: Metabolic stability in human liver microsomes assessed as residual ratio at 0.3 uM after 15 mins by LC-MS analysis. Type of series: ADME. The note with it: read-out: Stability. In short, it runs like this: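 Human liver microsomes (0.2 mg/mL) incubated with test compound at 0.3 μM in 0.1% DMSO for 15 min at 37 °C, with and without an NADPH-generating system. Reaction stopped with acetonitrile/methanol (7:3) containing internal standard. Parent compound quantified by LC−MS. Value is the residual ratio in the presence versus absence of NADPH.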

For a further series, the target named is Cytochrome P450 2D6 (Homo sapiens, UniProt P10635). Briefly: Inhibition of CYP2D6 in human liver microsomes using bufuralol as susbtrate incubated for 30 mins prior to substrate addition for 10 mins by LC-MS/MS analysis. Type of series: ADME.
Sequence of Cytochrome P450 2D6 (P10635 whole entry): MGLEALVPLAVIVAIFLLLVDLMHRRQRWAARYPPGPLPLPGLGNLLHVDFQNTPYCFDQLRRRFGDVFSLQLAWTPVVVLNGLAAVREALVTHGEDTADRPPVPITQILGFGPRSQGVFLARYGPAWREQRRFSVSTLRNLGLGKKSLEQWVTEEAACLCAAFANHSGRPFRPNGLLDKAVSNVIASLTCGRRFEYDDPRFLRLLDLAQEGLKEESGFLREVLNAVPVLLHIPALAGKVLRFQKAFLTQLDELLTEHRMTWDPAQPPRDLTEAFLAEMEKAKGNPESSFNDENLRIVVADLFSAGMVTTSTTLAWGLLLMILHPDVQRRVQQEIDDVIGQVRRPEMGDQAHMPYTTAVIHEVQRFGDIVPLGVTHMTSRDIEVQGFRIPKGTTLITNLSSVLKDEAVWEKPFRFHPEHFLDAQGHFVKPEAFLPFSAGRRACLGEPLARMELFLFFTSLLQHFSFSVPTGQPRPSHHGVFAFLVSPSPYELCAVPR
For the next series, the target named is T2, Cytochrome P450 2C8 (Homo sapiens, UniProt P10632).
T2 sequence (P10632 whole entry): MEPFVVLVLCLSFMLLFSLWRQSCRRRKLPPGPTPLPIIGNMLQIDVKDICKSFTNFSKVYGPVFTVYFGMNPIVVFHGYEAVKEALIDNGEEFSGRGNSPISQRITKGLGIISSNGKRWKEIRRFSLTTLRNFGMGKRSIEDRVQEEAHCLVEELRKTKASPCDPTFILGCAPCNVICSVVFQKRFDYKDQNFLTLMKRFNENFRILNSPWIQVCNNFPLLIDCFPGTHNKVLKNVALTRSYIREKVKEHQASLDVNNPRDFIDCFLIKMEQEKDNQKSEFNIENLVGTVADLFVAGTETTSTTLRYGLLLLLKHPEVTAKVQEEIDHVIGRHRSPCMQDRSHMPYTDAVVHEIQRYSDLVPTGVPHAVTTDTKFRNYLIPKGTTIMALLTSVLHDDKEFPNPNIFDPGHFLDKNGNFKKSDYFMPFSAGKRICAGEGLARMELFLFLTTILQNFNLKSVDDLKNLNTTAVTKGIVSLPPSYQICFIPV
Briefly: Inhibition of CYP2C8 in human liver microsomes using rosiglitazone as susbtrate incubated for 30 mins prior to substrate addition for 10 mins by LC-MS/MS analysis. Type of series: ADME.

The target of a further series is T3, Orexin receptor type 2 (Homo sapiens, UniProt O43614).
T3 sequence (O43614 whole entry): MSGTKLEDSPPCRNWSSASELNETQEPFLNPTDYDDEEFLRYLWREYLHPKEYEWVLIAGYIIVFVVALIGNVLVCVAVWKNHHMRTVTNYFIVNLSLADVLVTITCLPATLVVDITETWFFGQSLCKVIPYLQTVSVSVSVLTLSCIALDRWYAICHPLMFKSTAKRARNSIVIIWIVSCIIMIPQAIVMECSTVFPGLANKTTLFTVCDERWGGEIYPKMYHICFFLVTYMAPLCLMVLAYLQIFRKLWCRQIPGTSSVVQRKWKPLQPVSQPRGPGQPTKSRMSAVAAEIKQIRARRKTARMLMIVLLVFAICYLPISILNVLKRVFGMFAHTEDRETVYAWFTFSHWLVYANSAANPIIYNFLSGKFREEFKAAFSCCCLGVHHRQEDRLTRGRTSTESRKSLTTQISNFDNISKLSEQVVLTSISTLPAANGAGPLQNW
Briefly: Binding affinity to human OX2R by radioligand displacement binding assay.

The target of series [3] is T4, Orexin/Hypocretin receptor type 1 (Homo sapiens, UniProt O43613).
T4 sequence (O43613 whole entry): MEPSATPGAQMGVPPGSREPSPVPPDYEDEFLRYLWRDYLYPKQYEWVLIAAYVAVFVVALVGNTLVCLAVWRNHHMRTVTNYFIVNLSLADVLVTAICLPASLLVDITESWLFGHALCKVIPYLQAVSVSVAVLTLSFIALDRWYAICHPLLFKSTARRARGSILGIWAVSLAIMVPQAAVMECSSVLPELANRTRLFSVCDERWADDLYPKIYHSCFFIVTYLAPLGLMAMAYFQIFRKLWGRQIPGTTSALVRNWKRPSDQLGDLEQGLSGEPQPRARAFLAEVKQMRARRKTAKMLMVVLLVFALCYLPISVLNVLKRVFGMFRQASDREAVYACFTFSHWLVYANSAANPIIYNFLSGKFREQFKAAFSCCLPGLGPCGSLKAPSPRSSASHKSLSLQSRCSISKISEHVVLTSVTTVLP
Briefly: Binding affinity to human OX1R by radioligand displacement binding assay. A digest of the protocol: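 Ki values come from single experiments run in triplicate.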

Series [4] can be described thus: Aqueous solubility of the compound in Dulbecco's phosphate buffered saline at pH 7.4 by DMSO solution precipitation method. Type of series: physicochemical. In short, it runs like this:
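Solubility in Dulbecco's PBS at pH 7.4, measured at room temperature by precipitation from a DMSO solution.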

Series [5] can be described thus: Activity at P-gp (unknown origin) assessed as corrected flux ratio. Conditions: human. It is filed as ADME. A digest of the protocol:
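Reported as corrected flux ratio, i.e. the MDR1 flux ratio divided by the PK1 flux ratio.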

The next series deals with Cytochrome P450 2C19 (Homo sapiens, UniProt P33261). Briefly: Inhibition of CYP2C19 in human liver microsomes using S-mephenytoin as susbtrate incubated for 30 mins prior to substrate addition for 10 mins by LC-MS/MS analysis. Type of series: ADME.
Sequence of Cytochrome P450 2C19 (P33261 whole entry): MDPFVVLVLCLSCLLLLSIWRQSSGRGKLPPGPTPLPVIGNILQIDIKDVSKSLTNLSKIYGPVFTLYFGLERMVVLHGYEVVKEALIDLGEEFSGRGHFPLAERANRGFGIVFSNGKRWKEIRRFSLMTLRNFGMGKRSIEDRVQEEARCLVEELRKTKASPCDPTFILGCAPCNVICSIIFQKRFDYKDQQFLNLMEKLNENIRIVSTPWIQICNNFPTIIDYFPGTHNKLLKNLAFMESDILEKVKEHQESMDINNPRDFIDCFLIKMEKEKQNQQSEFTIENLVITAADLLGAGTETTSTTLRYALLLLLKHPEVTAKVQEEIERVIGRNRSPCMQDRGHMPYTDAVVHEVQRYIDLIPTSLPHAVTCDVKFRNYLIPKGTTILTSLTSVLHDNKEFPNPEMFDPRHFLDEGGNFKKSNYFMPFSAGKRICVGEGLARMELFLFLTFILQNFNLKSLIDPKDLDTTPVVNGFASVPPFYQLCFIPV
For another series, the target named is Cytochrome P450 2C9 (Homo sapiens, UniProt P11712). Briefly: Inhibition of CYP2C9 in human liver microsomes using tolbutamide as susbtrate incubated for 30 mins prior to substrate addition for 10 mins by LC-MS/MS analysis. Type of series: ADME.
Sequence of Cytochrome P450 2C9 (P11712 whole entry): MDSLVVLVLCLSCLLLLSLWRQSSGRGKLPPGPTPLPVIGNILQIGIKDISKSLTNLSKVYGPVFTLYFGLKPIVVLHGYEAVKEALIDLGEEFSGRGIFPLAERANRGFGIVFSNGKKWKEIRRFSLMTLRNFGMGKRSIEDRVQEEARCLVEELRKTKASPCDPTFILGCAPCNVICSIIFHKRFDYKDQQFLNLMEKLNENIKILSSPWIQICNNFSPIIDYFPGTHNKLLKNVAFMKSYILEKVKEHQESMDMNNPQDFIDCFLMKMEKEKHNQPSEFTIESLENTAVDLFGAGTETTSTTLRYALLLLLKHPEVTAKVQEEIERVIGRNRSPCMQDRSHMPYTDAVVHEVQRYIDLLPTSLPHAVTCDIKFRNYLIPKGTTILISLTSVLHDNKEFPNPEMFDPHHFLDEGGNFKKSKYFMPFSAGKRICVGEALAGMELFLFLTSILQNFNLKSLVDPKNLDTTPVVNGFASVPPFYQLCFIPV
A further series has as its system Mus musculus. Kind of series: Sleep promoting activity in C57BL/6NCrlCrlj mouse assessed as reduction in wakefulness time at 30 mg/kg, po administered immediately prior to beginning of dark cycle measured during first 3 hrs after drug administration by electroencephalogram/electromyogram analysis (reference value: 116.7 min). It is filed as functional. In short, it runs like this: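 Male C57BL/6NCrlCrlj mice implanted with EEG/EMG electrodes were dosed orally in 10% Cremophor EL, 5% DMSO in saline just before lights-off (ZT12) and recorded from ZT12 to ZT20. Group sizes were n=6 dosed and n=7 vehicle. Stages were scored by software with blinded visual confirmation; cumulative first-3-h times are mean with SEM. Dunnett's test was run after one-way ANOVA.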

For series [6], the target named is Voltage-gated inwardly rectifying potassium channel KCNH2 (Homo sapiens, UniProt Q12809). Kind of series: Inhibition of human ERG.
Sequence of Voltage-gated inwardly rectifying potassium channel KCNH2 (Q12809 whole entry): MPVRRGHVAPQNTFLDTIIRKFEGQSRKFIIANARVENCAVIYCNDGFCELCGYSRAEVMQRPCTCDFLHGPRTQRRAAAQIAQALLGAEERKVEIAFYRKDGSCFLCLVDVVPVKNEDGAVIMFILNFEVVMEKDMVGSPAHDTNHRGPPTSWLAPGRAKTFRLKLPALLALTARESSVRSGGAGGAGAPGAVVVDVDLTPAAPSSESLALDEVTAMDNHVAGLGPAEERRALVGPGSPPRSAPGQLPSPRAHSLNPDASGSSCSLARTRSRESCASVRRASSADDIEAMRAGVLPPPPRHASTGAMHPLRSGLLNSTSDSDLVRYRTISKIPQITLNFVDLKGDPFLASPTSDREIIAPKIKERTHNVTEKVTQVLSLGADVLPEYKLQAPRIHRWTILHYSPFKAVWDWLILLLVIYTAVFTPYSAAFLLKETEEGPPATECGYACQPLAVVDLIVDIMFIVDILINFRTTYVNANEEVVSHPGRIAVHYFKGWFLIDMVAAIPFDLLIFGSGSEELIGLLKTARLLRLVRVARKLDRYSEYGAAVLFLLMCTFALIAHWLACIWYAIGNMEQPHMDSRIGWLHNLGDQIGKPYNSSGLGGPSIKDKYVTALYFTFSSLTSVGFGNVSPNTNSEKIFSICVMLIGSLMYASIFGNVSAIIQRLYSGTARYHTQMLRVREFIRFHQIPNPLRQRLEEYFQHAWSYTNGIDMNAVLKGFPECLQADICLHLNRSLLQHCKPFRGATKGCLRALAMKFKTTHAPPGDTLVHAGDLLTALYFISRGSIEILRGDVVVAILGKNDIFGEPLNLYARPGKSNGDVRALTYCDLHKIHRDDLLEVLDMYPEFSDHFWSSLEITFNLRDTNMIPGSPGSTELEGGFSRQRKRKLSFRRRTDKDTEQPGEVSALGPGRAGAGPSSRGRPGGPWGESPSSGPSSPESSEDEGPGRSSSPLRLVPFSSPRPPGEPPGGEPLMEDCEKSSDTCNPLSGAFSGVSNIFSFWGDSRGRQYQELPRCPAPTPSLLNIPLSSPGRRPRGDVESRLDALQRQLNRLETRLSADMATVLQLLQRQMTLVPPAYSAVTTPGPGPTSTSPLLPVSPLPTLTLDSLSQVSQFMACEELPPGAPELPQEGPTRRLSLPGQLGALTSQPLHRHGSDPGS

As for `COc1ccc(OC[C@@]2(c3ccccc3)C[C@H]2C(=O)Nc2ccc(C#N)cn2)cc1OC`, the activity at 10 min, 10 µM on CYP3A is 49%. Further, the IC50 at Cytochrome P450 1A2 is greater than 10 µM; at Cytochrome P450 2D6, greater than 10 µM; at Cytochrome P450 2C8, 8 µM; against Cytochrome P450 2C19, 8.6 µM; at Cytochrome P450 2C9 it was greater than 10 µM. Further, the kinetic solubility came out at 25 µM (≈ 10.7 µg/mL) in [1] and 15 µM (≈ 6.44 µg/mL) in [4]. In series [2], the remaining at 0.25 h, 0.3 µM worked out at 80%. In addition, the Ki on Orexin receptor type 2 was 5 nM; in series [3] it was 106 nM. Besides, the Ratio in series [5] came to 1.

Regarding `CCn1cc(OC[C@@]2(c3ccccc3)C[C@H]2C(=O)Nc2ccc(C#N)cn2)c(C)n1`, the activity at 10 min, 10 µM on CYP3A was 93%. For the same compound, the Ki at Orexin receptor type 2 is 8 nM; in [3] it was 171 nM. This compound also returned a kinetic solubility in series [4] of 64 µM (≈ 25.7 µg/mL). Besides, in series [5], the Ratio turned out to be 0.9.

Take `Cc1ncc(OC[C@@]2(c3ccccc3)C[C@H]2C(=O)Nc2ccc(F)cn2)c(C)n1`: the activity at 10 min, 10 µM at CYP3A was 87%. Further, the Time in the series on Mus musculus turned out to be 72.3 min. Further, half-maximal inhibition in series [6] (IC50) required 7.7 µM. Further, the Ki was 7 nM on Orexin receptor type 2 and 137 nM in series [3]. This compound registered a solubility (kinetic) in series [4] of 92 µM (≈ 36.1 µg/mL). Also, in series [5], the Ratio was 1.7.

Consider `Cc1ncc(OC[C@@]2(c3ccccc3)C[C@H]2C(=O)Nc2ccc(Cl)cn2)c(C)n1`, for which the activity at 10 min, 10 µM on CYP3A is 88%. Further, in the series on Mus musculus, the Time came out at 68.2 min. Moreover, the Ki amounted to 2 nM on Orexin receptor type 2 and 39 nM in [3]. Also, the Ratio in series [5] is reported as 1.3.

On to `Cc1ncc(OC[C@@]2(c3ccccc3)C[C@H]2C(=O)Nc2cc(C)c(F)cn2)c(C)n1`, for which the activity at 10 min, 10 µM on CYP3A was 89%. In the series on Mus musculus, the Time was 67.1 min. Moreover, the Ki came out at 4 nM at Orexin receptor type 2 and 6 nM in series [3]. The solubility (kinetic) in series [4] came to 51 µM (≈ 20.7 µg/mL).

For `Cc1ncc(OC[C@@]2(c3ccccc3F)C[C@H]2C(=O)Nc2ccc(F)cn2)c(C)n1`, the activity at 10 min, 10 µM at CYP3A was 77%. Also, the IC50 in [6] is 5.9 µM. Moreover, the Ki at Orexin receptor type 2 stood at 17 nM; in series [3], 81 nM. Besides, the Ratio in [5] is 1.4.

Turning to `Cc1ncc(OC[C@@]2(c3ccc(F)cc3)C[C@H]2C(=O)Nc2ccc(F)cn2)c(C)n1`, the activity at 10 min, 10 µM on CYP3A amounted to 85%. Besides, the IC50 in series [6] worked out at 2.2 µM. The Ki was 8 nM at Orexin receptor type 2 and 39 nM in series [3]. The Ratio in series [5] turned out to be 1.3.

For the compound `Cc1ncc(OC[C@@]2(c3cc(F)cc(F)c3)C[C@H]2C(=O)Nc2ccc(F)cn2)c(C)n1`, the activity at 10 min, 10 µM on CYP3A worked out at 62%. It took 4.8 µM to reach half-maximal inhibition in series [6] (IC50). The results for the Ki (on Orexin receptor type 2; in [3]) were 3 nM and 7 nM, respectively. In [5], the Ratio was 1.5.

As to `Cc1ncc(OC[C@@]2(c3cccc(F)c3)C[C@H]2C(=O)Nc2cc(C)c(F)cn2)c(C)n1`, the activity at 10 min, 10 µM at CYP3A worked out at 83%. Also, the 50% inhibitory concentration (IC50) in series [6] is greater than 10 µM. Moreover, the Ki at Orexin receptor type 2 worked out at 4 nM; in [3], 2 nM. The kinetic solubility in series [4] turned out to be 46 µM (≈ 19.5 µg/mL). In series [5], the Ratio was determined as 1.4.

In the case of `CCn1cc(OCC2(c3ccccc3)CC2C(=O)Nc2ccc(C#N)cn2)c(C)n1` (racemic), the activity at 10 min, 10 µM on CYP3A came to 84%. Further, the Ki on Orexin receptor type 2 worked out at 10 nM; in series [3], 391 nM. The same compound came in with a solubility (kinetic) in series [4] of 78 µM (≈ 31.3 µg/mL). Further, the Ratio in [5] is 1.5.
